Reference: ChEMBL document CHEMBL4118021, “Studies of TAK1-centered polypharmacology with novel covalent TAK1 inhibitors” (Bioorg Med Chem, 2017)
The source made the active and inactive calls. The calls are words filed in the database; no cut-off is given here.

Tests used:
[1] = target: Activated CDC42 kinase 1 (Homo sapiens) (UniProt Q07912); assay: Inhibition of ACK in human SKCO1 cells at 1 uM after 4 hrs using biotin labeled TVSVAVKCLKPDVLSQPEAMDDFIR probe by mass-spectrometric analysis relative to control; type: cell-based
[2] = target: Serine/threonine-protein kinase RIO3 (Homo sapiens) (UniProt O14730); assay: Inhibition of full length human RIOK3 (1 to 519 residues) expressed in bacterial expression system assessed as enzyme activity at 10 uM by KINOMEScan assay relative to control; parameters: scale not given: the % may be the effect or the level left
Procedure, shortened: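 In vitro ATP-site competition binding assay (KinomeScan) across a panel of 456 kinases. Compound was tested at 1 and 10 μM. The read-out is the binding inhibition score relative to control.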

NCI-H23 = assay: Antiproliferative activity against human NCI-H23 cells harboring KRAS G12C mutant at; type: functional, cell-based
[3] = target: Platelet-derived growth factor receptor beta (Homo sapiens) (UniProt P09619); assay: Inhibition of human PDGFRB (582 to 1009 residues) expressed in bacterial expression system assessed as enzyme activity at 1 uM by KINOMEScan assay relative to control; parameters: scale not given: the % may be the effect or the level left
Procedure, shortened: (§1)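 In vitro ATP-site competition binding assay across a panel of 456 kinases, with compound tested at 1 and 10 μM.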

[4] = target: T1, Dual specificity mitogen-activated protein kinase kinase 4 (Homo sapiens) (UniProt P45985); assay: Inhibition of human MEK4 (84 to 399 residues) expressed in mammalian expression system assessed as enzyme activity at 1 uM by KINOMEScan assay relative to control; parameters: scale not given: the % may be the effect or the level left; procedure, shortened: as §1
T1 sequence (whole entry): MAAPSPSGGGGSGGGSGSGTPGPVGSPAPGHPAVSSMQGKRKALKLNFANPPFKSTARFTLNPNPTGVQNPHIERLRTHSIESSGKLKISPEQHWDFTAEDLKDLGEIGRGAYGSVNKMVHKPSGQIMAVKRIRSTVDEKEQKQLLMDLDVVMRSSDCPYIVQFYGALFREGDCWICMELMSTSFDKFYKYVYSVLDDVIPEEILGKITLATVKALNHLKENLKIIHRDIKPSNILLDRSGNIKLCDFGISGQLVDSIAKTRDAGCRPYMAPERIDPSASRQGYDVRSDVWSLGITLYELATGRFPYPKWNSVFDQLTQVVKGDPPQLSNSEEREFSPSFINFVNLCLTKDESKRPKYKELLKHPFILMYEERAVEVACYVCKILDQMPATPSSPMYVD

[5] = target: Constitutive coactivator of PPAR-gamma-like protein 1 (Homo sapiens) (UniProt Q9NZB2); assay: Binding affinity to FAM120A in human NCI-H358 cells at 1 uM by mass spectrometry based pull down assay; type: cell-based
[6] = target: Small ribosomal subunit protein mS23 (Homo sapiens) (UniProt Q9Y3D9); assay: Binding affinity to MRPS23 in human NCI-H358 cells at 1 uM by mass spectrometry based pull down assay; type: cell-based
Moesin (Homo sapiens) = Moesin (Homo sapiens) (UniProt P26038); assay: Binding affinity to MSN in human NCI-H358 cells at 1 uM by mass spectrometry based pull down assay; type: cell-based
[7] = target: T2, 80S Ribosome (Homo sapiens) (UniProt P08865+P42677+P62753+P15880+P23396+P61247+P62701+P22090+P46782+P62081+P62241+P46781+P46783+P62280+P25398+P62277+P62263+P62841+P62244+P62249+P08708+P62269+P39019+P60866+P63220+P62266+P62847+P62851+P62854+P62979+P62857+P62273+P62861+P39023+P36578+P46777+Q02878+P18124+P62424+P62917+P32969+P27635+P62906+P62913+P30050+P26373+P40429+P50914+P61313+P18621+Q07020+Q02543+P84098+P46778+P35268+P62829+P62750+P83731+P61254+P61353+P46776+P46779+P47914+P62888+P62899+P62910+P49207+P42766+P18077+Q9Y3U8+P83881+P61927+P61513+P63173+P62891+P62945+P05388+P05386); assay: Binding affinity to RPS23 in human NCI-H23 cells at 1 uM by mass spectrometry based pull down assay; type: cell-based
[8] = target: Ribosomal protein S6 kinase alpha-3 (Homo sapiens) (UniProt P51812); assay: Binding affinity to RPS6KA3 in human NCI-H358 cells at 1 uM by mass spectrometry based pull down assay; type: cell-based
[9] = target: Small ribosomal subunit protein mS29 (Homo sapiens) (UniProt P51398); assay: Binding affinity to DAP3 in human NCI-H23 cells at 1 uM by mass spectrometry based pull down assay; type: cell-based
[10] = target: Importin-5 (Homo sapiens) (UniProt O00410); assay: Binding affinity to IPO5 in human NCI-H358 cells at 1 uM by mass spectrometry based pull down assay; type: cell-based
[11] = target: Cancer-related nucleoside-triphosphatase (Homo sapiens) (UniProt Q9BSD7); assay: Binding affinity to NTPCR in human NCI-H23 cells at 1 uM by mass spectrometry based pull down assay; type: cell-based
[12] = target: THO complex subunit 4 (Homo sapiens) (UniProt Q86V81); assay: Binding affinity to ALYREF in human NCI-H23 cells at 1 uM by mass spectrometry based pull down assay; type: cell-based
[13] = target: DNA replication licensing factor MCM6 (Homo sapiens) (UniProt Q14566); assay: Binding affinity to MCM6 in human NCI-H358 cells at 1 uM by mass spectrometry based pull down assay; type: cell-based
[14] = target: Acyl-coenzyme A thioesterase 9, mitochondrial (Homo sapiens) (UniProt Q9Y305); assay: Binding affinity to ACOT9 in human NCI-H23 cells at 1 uM by mass spectrometry based pull down assay; type: cell-based
Procedure, shortened: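 NCI-H23 or NCI-H358 cells were grown and lysed. Lysates were incubated overnight at 4 °C with 1 μM biotinylated covalent probe or DMSO, then pulled down on streptavidin beads. Proteins were run on polyacrylamide gels and stained with Coomassie. Bands were excised, digested and identified by mass spectrometry.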

[15] = target: Ribosomal protein S6 kinase alpha-1 (Homo sapiens) (UniProt Q15418); assay: Binding affinity to RPS6KA1 in human NCI-H358 cells at 1 uM by mass spectrometry based pull down assay; type: cell-based
[16] = target: Membrane-associated progesterone receptor component 1 (Homo sapiens) (UniProt O00264); assay: Binding affinity to PGRMC1 in human NCI-H358 cells at 1 uM by mass spectrometry based pull down assay; type: cell-based
[17] = target: T1, Dual specificity mitogen-activated protein kinase kinase 4 (Homo sapiens); assay: Binding affinity to MAP2K4 in human NCI-H23 cells at 1 uM by mass spectrometry based pull down assay; type: cell-based
[18] = target: RuvB-like 1 (Homo sapiens) (UniProt Q9Y265); assay: Binding affinity to RUVBL1 in human NCI-H23 cells at 1 uM by mass spectrometry based pull down assay; type: cell-based
[19] = target: T2, 80S Ribosome (Homo sapiens); assay: Binding affinity to RPS24 in human NCI-H358 cells at 1 uM by mass spectrometry based pull down assay; type: cell-based

Serine/threonine-protein kinase RIO3 (Homo sapiens), sequence (O14730 whole entry, the tested form may be a part): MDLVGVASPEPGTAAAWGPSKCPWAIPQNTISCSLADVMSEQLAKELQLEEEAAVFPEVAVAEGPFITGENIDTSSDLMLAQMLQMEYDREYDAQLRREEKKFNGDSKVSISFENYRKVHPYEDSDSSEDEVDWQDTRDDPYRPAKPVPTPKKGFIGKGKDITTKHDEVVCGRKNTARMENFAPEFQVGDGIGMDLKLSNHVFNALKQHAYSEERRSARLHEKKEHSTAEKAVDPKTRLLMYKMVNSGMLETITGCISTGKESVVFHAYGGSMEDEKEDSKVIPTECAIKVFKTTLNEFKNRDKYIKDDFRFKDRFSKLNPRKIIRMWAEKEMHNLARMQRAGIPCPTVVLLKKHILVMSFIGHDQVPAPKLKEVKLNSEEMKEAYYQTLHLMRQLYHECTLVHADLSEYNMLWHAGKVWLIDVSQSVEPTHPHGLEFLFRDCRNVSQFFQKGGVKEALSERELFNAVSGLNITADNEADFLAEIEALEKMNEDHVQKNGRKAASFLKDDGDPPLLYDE
Ribosomal protein S6 kinase alpha-3 (Homo sapiens), sequence (P51812 whole entry): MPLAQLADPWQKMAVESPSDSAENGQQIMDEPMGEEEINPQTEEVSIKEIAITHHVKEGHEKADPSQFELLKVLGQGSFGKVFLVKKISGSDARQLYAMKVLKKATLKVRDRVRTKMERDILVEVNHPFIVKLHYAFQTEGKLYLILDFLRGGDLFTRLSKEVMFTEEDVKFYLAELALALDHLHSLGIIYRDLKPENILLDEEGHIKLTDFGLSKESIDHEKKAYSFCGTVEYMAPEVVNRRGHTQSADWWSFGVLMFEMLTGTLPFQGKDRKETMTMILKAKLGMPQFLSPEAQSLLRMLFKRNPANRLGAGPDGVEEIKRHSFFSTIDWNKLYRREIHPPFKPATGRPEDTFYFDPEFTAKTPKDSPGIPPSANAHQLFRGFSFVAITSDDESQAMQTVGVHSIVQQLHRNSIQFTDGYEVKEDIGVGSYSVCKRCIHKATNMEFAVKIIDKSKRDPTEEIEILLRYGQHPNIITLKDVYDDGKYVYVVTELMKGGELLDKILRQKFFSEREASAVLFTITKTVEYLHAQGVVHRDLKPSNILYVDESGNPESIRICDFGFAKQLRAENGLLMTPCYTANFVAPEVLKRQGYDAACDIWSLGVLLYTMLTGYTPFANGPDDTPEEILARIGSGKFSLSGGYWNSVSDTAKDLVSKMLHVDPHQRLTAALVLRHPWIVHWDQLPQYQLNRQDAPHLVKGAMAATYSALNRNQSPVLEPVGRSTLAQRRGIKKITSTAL
Activated CDC42 kinase 1 (Homo sapiens), sequence (Q07912 whole entry, looked up, the tested form may be a part): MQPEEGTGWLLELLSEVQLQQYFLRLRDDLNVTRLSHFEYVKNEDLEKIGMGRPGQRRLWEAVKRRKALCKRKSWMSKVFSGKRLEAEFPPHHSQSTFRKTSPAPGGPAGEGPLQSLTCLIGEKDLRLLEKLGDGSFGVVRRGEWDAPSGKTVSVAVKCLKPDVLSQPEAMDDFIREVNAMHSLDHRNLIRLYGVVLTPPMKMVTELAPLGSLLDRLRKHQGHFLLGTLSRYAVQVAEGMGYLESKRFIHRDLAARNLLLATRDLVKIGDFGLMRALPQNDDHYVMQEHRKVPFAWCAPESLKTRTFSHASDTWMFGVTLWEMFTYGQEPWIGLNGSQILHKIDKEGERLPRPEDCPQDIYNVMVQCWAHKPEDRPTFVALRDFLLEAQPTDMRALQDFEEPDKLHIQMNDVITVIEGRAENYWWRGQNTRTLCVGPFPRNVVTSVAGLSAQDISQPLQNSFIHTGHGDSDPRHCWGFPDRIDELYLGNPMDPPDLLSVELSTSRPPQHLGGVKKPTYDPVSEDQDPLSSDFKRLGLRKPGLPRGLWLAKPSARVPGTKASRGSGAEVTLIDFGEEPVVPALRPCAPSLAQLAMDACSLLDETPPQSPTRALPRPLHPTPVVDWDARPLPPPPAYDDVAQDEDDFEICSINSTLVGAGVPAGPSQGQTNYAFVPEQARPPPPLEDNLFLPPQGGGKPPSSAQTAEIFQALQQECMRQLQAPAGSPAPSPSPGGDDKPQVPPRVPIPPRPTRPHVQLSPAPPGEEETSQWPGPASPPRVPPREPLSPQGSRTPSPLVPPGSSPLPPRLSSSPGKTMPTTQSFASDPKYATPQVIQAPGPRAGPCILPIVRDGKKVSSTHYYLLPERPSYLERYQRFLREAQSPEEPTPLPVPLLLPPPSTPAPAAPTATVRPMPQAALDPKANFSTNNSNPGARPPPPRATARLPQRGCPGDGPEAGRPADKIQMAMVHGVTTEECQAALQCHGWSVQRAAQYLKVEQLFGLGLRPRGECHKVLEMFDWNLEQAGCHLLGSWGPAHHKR
Acyl-coenzyme A thioesterase 9, mitochondrial (Homo sapiens), sequence (Q9Y305 whole entry): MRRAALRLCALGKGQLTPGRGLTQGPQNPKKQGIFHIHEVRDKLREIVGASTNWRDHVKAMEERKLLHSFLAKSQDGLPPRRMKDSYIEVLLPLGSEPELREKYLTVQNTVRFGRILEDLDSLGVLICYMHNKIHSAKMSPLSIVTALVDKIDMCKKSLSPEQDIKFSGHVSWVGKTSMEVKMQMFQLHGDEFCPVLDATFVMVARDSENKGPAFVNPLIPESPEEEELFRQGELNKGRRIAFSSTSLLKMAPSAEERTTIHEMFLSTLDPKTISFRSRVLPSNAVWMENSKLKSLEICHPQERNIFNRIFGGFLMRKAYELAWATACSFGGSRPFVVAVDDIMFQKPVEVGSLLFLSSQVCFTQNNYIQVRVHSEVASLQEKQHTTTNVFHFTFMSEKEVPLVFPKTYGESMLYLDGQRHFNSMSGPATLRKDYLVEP
Constitutive coactivator of PPAR-gamma-like protein 1 (Homo sapiens), sequence (Q9NZB2 whole entry): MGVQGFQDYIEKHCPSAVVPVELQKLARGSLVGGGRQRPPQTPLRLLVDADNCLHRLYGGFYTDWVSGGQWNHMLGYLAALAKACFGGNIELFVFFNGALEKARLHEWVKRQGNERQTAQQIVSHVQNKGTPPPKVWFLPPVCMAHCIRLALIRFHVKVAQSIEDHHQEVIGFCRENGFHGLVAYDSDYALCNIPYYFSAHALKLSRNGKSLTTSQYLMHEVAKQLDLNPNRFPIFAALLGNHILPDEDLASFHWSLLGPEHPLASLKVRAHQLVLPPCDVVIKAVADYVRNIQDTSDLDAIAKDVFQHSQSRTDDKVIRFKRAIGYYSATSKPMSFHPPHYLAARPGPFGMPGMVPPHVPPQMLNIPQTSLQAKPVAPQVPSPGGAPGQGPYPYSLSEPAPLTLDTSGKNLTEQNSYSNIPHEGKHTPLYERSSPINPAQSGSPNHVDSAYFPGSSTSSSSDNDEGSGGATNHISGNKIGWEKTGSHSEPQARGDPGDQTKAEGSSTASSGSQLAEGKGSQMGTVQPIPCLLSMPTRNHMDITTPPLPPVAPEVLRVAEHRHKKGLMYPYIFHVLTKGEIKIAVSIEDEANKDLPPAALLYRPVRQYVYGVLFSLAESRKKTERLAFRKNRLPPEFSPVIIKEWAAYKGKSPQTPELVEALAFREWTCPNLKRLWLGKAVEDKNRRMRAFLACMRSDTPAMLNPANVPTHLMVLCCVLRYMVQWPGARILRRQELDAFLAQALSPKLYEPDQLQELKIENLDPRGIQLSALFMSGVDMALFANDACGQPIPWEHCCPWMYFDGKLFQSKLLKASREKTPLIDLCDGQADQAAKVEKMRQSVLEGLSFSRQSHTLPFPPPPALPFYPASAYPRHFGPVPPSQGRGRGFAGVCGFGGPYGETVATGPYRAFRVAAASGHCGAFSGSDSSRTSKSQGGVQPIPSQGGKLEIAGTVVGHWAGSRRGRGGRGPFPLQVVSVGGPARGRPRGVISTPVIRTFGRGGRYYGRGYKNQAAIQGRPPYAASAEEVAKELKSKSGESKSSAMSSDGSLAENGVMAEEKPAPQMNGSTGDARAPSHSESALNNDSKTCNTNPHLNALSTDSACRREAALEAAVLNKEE
RuvB-like 1 (Homo sapiens), sequence (Q9Y265 whole entry): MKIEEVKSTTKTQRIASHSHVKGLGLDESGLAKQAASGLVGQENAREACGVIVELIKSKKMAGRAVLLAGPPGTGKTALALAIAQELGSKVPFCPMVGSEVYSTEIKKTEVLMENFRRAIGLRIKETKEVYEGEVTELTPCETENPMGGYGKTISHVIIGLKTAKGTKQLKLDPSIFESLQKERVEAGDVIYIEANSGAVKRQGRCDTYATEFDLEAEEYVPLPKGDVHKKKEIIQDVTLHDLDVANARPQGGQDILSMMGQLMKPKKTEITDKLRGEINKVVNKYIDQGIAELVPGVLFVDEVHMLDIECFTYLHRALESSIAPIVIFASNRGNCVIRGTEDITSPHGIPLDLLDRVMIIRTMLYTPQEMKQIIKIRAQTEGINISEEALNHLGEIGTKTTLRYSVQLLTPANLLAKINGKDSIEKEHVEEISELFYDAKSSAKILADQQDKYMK
Cancer-related nucleoside-triphosphatase (Homo sapiens), sequence (Q9BSD7 whole entry): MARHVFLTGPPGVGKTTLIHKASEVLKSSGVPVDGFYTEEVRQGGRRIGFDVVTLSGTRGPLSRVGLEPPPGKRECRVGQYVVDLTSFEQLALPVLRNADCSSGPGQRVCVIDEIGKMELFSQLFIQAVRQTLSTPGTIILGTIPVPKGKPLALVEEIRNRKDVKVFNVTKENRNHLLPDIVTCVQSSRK
Membrane-associated progesterone receptor component 1 (Homo sapiens), sequence (O00264 whole entry): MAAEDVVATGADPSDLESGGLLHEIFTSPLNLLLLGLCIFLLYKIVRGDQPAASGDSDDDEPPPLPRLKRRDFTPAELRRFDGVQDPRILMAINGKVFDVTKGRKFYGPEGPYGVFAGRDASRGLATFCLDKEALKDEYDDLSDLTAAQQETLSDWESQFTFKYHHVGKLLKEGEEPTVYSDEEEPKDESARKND

Structure (SMILES): C=CC(=O)Nc1ccccc1Nc1nc(Nc2ccc(N3CCN(C)CC3)cc2)ncc1Cl
- inhibition [1]: 45.1%

Structure (SMILES): COc1cc(O)c2c(c1)/C=C/C[C@H](O)[C@H](O)C(=O)/C=C\C[C@H](C)OC2=O
- Activity [2]: 0%
- Activity (NCI-H23): Active
- Activity [3]: 1.5%
- Activity [4]: 19%

Structure (SMILES): C=CC(=O)Nc1ccccc1Nc1nc(Nc2ccc(N3CCN(CCOCCOCCOCCNC(=O)CCCC[C@@H]4SC[C@@H]5NC(=O)N[C@@H]54)CC3)cc2)ncc1Cl
- Activity [5]: Active
- Activity [6]: Active
- Activity (Moesin (Homo sapiens)): Active
- Activity [7]: Active
- Activity [8]: Active
- Activity [9]: Active
- Activity [10]: Active
- Activity [11]: Active
- Activity [12]: Active
- Activity [13]: Active
- Activity [14]: Active
- Activity [15]: Active
- Activity [16]: Active
- Activity [17]: Active
- Activity [18]: Active
- Activity [19]: Active
